In brackets after ≈: the same amount, converted by molar mass. Activity calls are given as the source filed them. No cut-off for these calls is given here.
Columns and labels:
Aspergillus flavus [1] = assay: Antifungal activity against Aspergillus flavus MTCC 1021 assessed as zone of inhibition at 80 uM after 48 hrs by disc diffusion method; assay type: functional; conditions: MTCC 1021, 48 h, read-out: IZ
Procedure, shortened: (§1)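 Spores from 4-day potato dextrose agar cultures, suspended in sterile water at 1.5 × 10⁵ CFU/mL. 0.2 mL was spread on potato dextrose agar. 5 mm filter-paper discs soaked with test compound were laid on the lawn. Incubation was 48 h at 28 °C, then the inhibition zone was measured in mm. Fluconazole was the positive control and acetone the negative control.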

Salmonella typhi [2] = assay: Antimicrobial activity against Salmonella typhi ATCC 23564 assessed as diameter of inhibition zone at 80 uM after 24 hrs by Kirby -Baur disc diffusion method; assay type: functional, Salmonella enterica subsp. enterica serovar Typhi; conditions: Salmonella enterica, ATCC 23564, 24 h; read-out: DIZ
Curvularia lunata [3] = assay: Antifungal activity against Curvularia lunata MTCC 581 assessed as zone of inhibition at 20 uM after 48 hrs by disc diffusion method; assay type: functional; conditions: MTCC 581, 48 h, read-out: IZ; procedure, shortened: as §1
Trichoderma viride [4] = assay: Antifungal activity against Trichoderma viride MTCC 1107 after 48 hrs; assay type: functional; conditions: MTCC 1107, 48 h
Aspergillus flavus [5] = assay: Antifungal activity against Aspergillus flavus MTCC 1021 assessed as zone of inhibition at 40 uM after 48 hrs by disc diffusion method; assay type: functional; conditions: MTCC 1021, 48 h, read-out: IZ; procedure, shortened: as §1
Staphylococcus aureus [6] = assay: Antimicrobial activity against Staphylococcus aureus ATCC 11632 assessed as diameter of inhibition zone at 80 uM after 24 hrs by Kirby -Baur disc diffusion method; assay type: functional; conditions: ATCC 11632, 24 h, read-out: DIZ
Procedure, shortened: (§2)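 Kirby-Bauer disc diffusion was used. Acetone stocks (160 µM) were serially doubled down to 80, 40 and 20 µM. 4 µL of each went onto 5 mm sterile paper discs, which were dried 30 min at 50 °C. Inoculum was 1.5 × 10⁸ CFU/mL diluted to 3 × 10² CFU/mL, and 50 µL was spread on Mueller-Hinton agar. After 24 h at 37 °C the inhibition-zone diameter was measured. Ciprofloxacin served as positive control.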

Bacillus cereus [7] = assay: Antimicrobial activity against Bacillus cereus MTCC 7350 assessed as diameter of inhibition zone at 80 uM after 24 hrs by Kirby -Baur disc diffusion method; assay type: functional; conditions: MTCC 7350, 24 h, read-out: DIZ; procedure, shortened: as §2
HeLa = assay: Cytotoxicity against human HeLa cells after 24 hrs by MTT assay; assay type: functional, cell-based
Procedure, shortened: (§3)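 The MTT assay seeded 5 × 10⁴ cells per well and grew them 24 h in RPMI 1640 with compound at 2.5–200 µM. Medium without cells was the blank and adriamycin the positive control. MTT was added for 4 h at 37 °C, formazan was solubilised, and absorbance was read at 570 nm. IC50 is the concentration that cuts viability 50% against untreated cells.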

Pseudomonas aeruginosa [8] = assay: Antimicrobial activity against Pseudomonas aeruginosa ATCC 15499 after 24 hrs by broth micro serial dilution method; assay type: functional; conditions: ATCC 15499, 24 h
Procedure, shortened: (§4)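 This was broth microdilution in autoclaved Mueller-Hinton broth. 150 µL of compound per well was serially diluted […], and 50 µL of test organism was added. Plates were incubated 24 h at 37 °C and optical density was read.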

HCT-116 = assay: Cytotoxicity against human HCT116 cells after 24 hrs by MTT assay; assay type: functional, cell-based; procedure, shortened: as §3
Trichoderma viride [9] = assay: Antifungal activity against Trichoderma viride MTCC 1107 assessed as zone of inhibition at 40 uM after 48 hrs by disc diffusion method; assay type: functional; conditions: MTCC 1107, 48 h, read-out: IZ; procedure, shortened: as §1
Salmonella typhi [10] = assay: Antimicrobial activity against Salmonella typhi ATCC 23564 assessed as diameter of inhibition zone at 40 uM after 24 hrs by Kirby -Baur disc diffusion method; assay type: functional, Salmonella enterica subsp. enterica serovar Typhi; conditions: Salmonella enterica, ATCC 23564, 24 h; read-out: DIZ
Curvularia lunata [11] = assay: Antifungal activity against Curvularia lunata MTCC 581 assessed as zone of inhibition at 80 uM after 48 hrs by disc diffusion method; assay type: functional; conditions: MTCC 581, 48 h, read-out: IZ; procedure, shortened: as §1
Bacillus cereus [12] = assay: Antimicrobial activity against Bacillus cereus MTCC 7350 after 24 hrs by broth micro serial dilution method; assay type: functional; conditions: MTCC 7350, 24 h; procedure, shortened: as §4
Escherichia coli [13] = assay: Antimicrobial activity against Escherichia coli ATCC 35218 assessed as diameter of inhibition zone at 80 uM after 24 hrs by Kirby -Baur disc diffusion method; assay type: functional; conditions: ATCC 35218, 24 h, read-out: DIZ; procedure, shortened: as §2
HepG2 = assay: Cytotoxicity against human HepG2 cells after 24 hrs by MTT assay; assay type: functional, cell-based; procedure, shortened: as §3
Aspergillus niger [14] = assay: Antifungal activity against Aspergillus niger MTCC 1108 assessed as zone of inhibition at 20 uM after 48 hrs by disc diffusion method; assay type: functional; procedure, shortened: as §1
Trichoderma viride [15] = assay: Antifungal activity against Trichoderma viride MTCC 1107 assessed as zone of inhibition at 80 uM after 48 hrs by disc diffusion method; assay type: functional; conditions: MTCC 1107, 48 h, read-out: IZ; procedure, shortened: as §1
Aspergillus flavus [16] = assay: Antifungal activity against Aspergillus flavus MTCC 1021 after 48 hrs; assay type: functional; conditions: MTCC 1021, 48 h
Aspergillus niger [17] = assay: Antifungal activity against Aspergillus niger MTCC 1108 assessed as zone of inhibition at 80 uM after 48 hrs by disc diffusion method; assay type: functional; conditions: MTCC 1108, 48 h, read-out: IZ; procedure, shortened: as §1
Escherichia coli [18] = assay: Antimicrobial activity against Escherichia coli ATCC 35218 assessed as diameter of inhibition zone at 40 uM after 24 hrs by Kirby -Baur disc diffusion method; assay type: functional; conditions: ATCC 35218, 24 h, read-out: DIZ; procedure, shortened: as §2
Pseudomonas aeruginosa [19] = assay: Antimicrobial activity against Pseudomonas aeruginosa ATCC 15499 assessed as diameter of inhibition zone at 20 uM after 24 hrs by Kirby -Baur disc diffusion method; assay type: functional; conditions: ATCC 15499, 24 h, read-out: DIZ; procedure, shortened: as §2
Pseudomonas aeruginosa [20] = assay: Antimicrobial activity against Pseudomonas aeruginosa ATCC 15499 assessed as diameter of inhibition zone at 80 uM after 24 hrs by Kirby -Baur disc diffusion method; assay type: functional; conditions: ATCC 15499, 24 h, read-out: DIZ; procedure, shortened: as §2
Staphylococcus aureus [21] = assay: Antimicrobial activity against Staphylococcus aureus ATCC 11632 assessed as diameter of inhibition zone at 20 uM after 24 hrs by Kirby -Baur disc diffusion method; assay type: functional; conditions: ATCC 11632, 24 h, read-out: DIZ; procedure, shortened: as §2
QG-56 = assay: Cytotoxicity against human QG56 cells after 24 hrs by MTT assay; assay type: functional, cell-based; procedure, shortened: as §3
Staphylococcus aureus [22] = assay: Antimicrobial activity against Staphylococcus aureus ATCC 11632 assessed as diameter of inhibition zone at 40 uM after 24 hrs by Kirby -Baur disc diffusion method; assay type: functional; conditions: ATCC 11632, 24 h, read-out: DIZ; procedure, shortened: as §2
Escherichia coli [23] = assay: Antimicrobial activity against Escherichia coli ATCC 35218 after 24 hrs by broth micro serial dilution method; assay type: functional; conditions: ATCC 35218, 24 h; procedure, shortened: as §4
Bacillus cereus [24] = assay: Antimicrobial activity against Bacillus cereus MTCC 7350 assessed as diameter of inhibition zone at 40 uM after 24 hrs by Kirby -Baur disc diffusion method; assay type: functional; conditions: MTCC 7350, 24 h, read-out: DIZ; procedure, shortened: as §2
Salmonella typhi [25] = assay: Antimicrobial activity against Salmonella typhi ATCC 23564 assessed as diameter of inhibition zone at 20 uM after 24 hrs by Kirby -Baur disc diffusion method; assay type: functional, Salmonella enterica subsp. enterica serovar Typhi; conditions: Salmonella enterica, ATCC 23564, 24 h; read-out: DIZ
Salmonella typhi [26] = assay: Antimicrobial activity against Salmonella typhi ATCC 23564 after 24 hrs by broth micro serial dilution method; assay type: functional, Salmonella enterica subsp. enterica serovar Typhi; conditions: Salmonella enterica, ATCC 23564, 24 h
Aspergillus flavus [27] = assay: Antifungal activity against Aspergillus flavus MTCC 1021 assessed as zone of inhibition at 20 uM after 48 hrs by disc diffusion method; assay type: functional; procedure, shortened: as §1
Aspergillus niger [28] = assay: Antifungal activity against Aspergillus niger MTCC 1108 assessed as zone of inhibition at 40 uM after 48 hrs by disc diffusion method; assay type: functional; conditions: MTCC 1108, 48 h, read-out: IZ; procedure, shortened: as §1
Escherichia coli [29] = assay: Antimicrobial activity against Escherichia coli ATCC 35218 assessed as diameter of inhibition zone at 20 uM after 24 hrs by Kirby -Baur disc diffusion method; assay type: functional; conditions: ATCC 35218, 24 h, read-out: DIZ; procedure, shortened: as §2
Aspergillus niger [30] = assay: Antifungal activity against Aspergillus niger MTCC 1108 after 48 hrs; assay type: functional; conditions: MTCC 1108, 48 h
Curvularia lunata [31] = assay: Antifungal activity against Curvularia lunata MTCC 581 after 48 hrs; assay type: functional; conditions: MTCC 581, 48 h
Pseudomonas aeruginosa [32] = assay: Antimicrobial activity against Pseudomonas aeruginosa ATCC 15499 assessed as diameter of inhibition zone at 40 uM after 24 hrs by Kirby -Baur disc diffusion method; assay type: functional; conditions: ATCC 15499, 24 h, read-out: DIZ; procedure, shortened: as §2
Staphylococcus aureus [33] = assay: Antimicrobial activity against Staphylococcus aureus ATCC 11632 after 24 hrs by broth micro serial dilution method; assay type: functional; conditions: ATCC 11632, 24 h; procedure, shortened: as §4
Curvularia lunata [34] = assay: Antifungal activity against Curvularia lunata MTCC 581 assessed as zone of inhibition at 40 uM after 48 hrs by disc diffusion method; assay type: functional; conditions: MTCC 581, 48 h, read-out: IZ; procedure, shortened: as §1
Trichoderma viride [35] = assay: Antifungal activity against Trichoderma viride MTCC 1107 assessed as zone of inhibition at 20 uM after 48 hrs by disc diffusion method; assay type: functional; conditions: MTCC 1107, 48 h, read-out: IZ; procedure, shortened: as §1
Bacillus cereus [36] = assay: Antimicrobial activity against Bacillus cereus MTCC 7350 assessed as diameter of inhibition zone at 20 uM after 24 hrs by Kirby -Baur disc diffusion method; assay type: functional; conditions: MTCC 7350, 24 h, read-out: DIZ; procedure, shortened: as §2
Mus musculus = assay: Antiinflammatory activity in mouse assessed as inhibition of carrageenan-induced increase in paw volume at 200 mg/kg administered 1 hr prior to carrageenan challenge measured after 3 hrs relative to control; assay type: functional
Procedure, shortened: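 Mice were fasted 2 h and placed in groups of five. Controls received saline i.p. Phenylbutazone was given at 100 mg/kg i.p., curcumin at 200 mg/kg i.p., and derivatives at 200 mg/kg. After 1 h, 0.1 mL of 1% carrageenan in saline was injected subplantar into the right hind paw. Paw volume was followed by plethysmometer for 3 h, and % inhibition was calculated as (Vc − Vt)/Vc × 100.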

Compound `COc1cc(/C=C/C(O)=C/C(/C=C/c2ccc(O)c(OC)c2)=N/c2ccc(S(=O)(=O)Nc3cc(C)on3)cc2)ccc1O` has a zone of inhibition at 80 µM (Aspergillus flavus [1]) of 11 mm, a zone of inhibition at 80 µM (Salmonella typhi [2]) of 20 mm and a zone of inhibition at 20 µM (Curvularia lunata [3]) of 9 mm. The MIC (Trichoderma viride [4]) was 80 µM (≈ 48.3 µg/mL), the zone of inhibition at 40 µM (Aspergillus flavus [5]) was 9 mm and the zone of inhibition at 80 µM (Staphylococcus aureus [6]) was 24 mm. For the same compound, the zone of inhibition at 80 µM (Bacillus cereus [7]) was 21 mm, the IC50 (HeLa) was 50 µM and the MIC (Pseudomonas aeruginosa [8]) was 20 µM (≈ 12.1 µg/mL). For the same compound, the IC50 (HCT-116) was 25 µM, the zone of inhibition at 40 µM (Trichoderma viride [9]) was 11 mm and the zone of inhibition at 40 µM (Salmonella typhi [10]) was 17 mm. For the same compound, the zone of inhibition at 80 µM (Curvularia lunata [11]) was 11 mm, the MIC (Bacillus cereus [12]) was 20 µM (≈ 12.1 µg/mL) and the zone of inhibition at 80 µM (Escherichia coli [13]) was 27 mm. For the same compound, the IC50 (HepG2) was 25 µM, the “inhibition zone (IZ)” value (Aspergillus niger [14]) was “inactive” and the zone of inhibition at 80 µM (Trichoderma viride [15]) was 13 mm. The MIC (Aspergillus flavus [16]) was over 80 µM, the zone of inhibition at 80 µM (Aspergillus niger [17]) was 12 mm and the zone of inhibition at 40 µM (Escherichia coli [18]) was 21 mm. The zone of inhibition at 20 µM (Pseudomonas aeruginosa [19]) was 17 mm, the zone of inhibition at 80 µM (Pseudomonas aeruginosa [20]) was 25 mm and the zone of inhibition at 20 µM (Staphylococcus aureus [21]) was 17 mm. The IC50 (QG-56) was 50 µM, the zone of inhibition at 40 µM (Staphylococcus aureus [22]) was 21 mm and the MIC (Escherichia coli [23]) was 20 µM (≈ 12.1 µg/mL). It also gave a zone of inhibition at 40 µM (Bacillus cereus [24]) of 18 mm, a zone of inhibition at 20 µM (Salmonella typhi [25]) of 12 mm and an MIC (Salmonella typhi [26]) of 20 µM (≈ 12.1 µg/mL). For the same compound, the “inhibition zone (IZ)” value (Aspergillus flavus [27]) was “inactive”, the zone of inhibition at 40 µM (Aspergillus niger [28]) was 9 mm and the zone of inhibition at 20 µM (Escherichia coli [29]) was 19 mm. For the same compound, the MIC (Aspergillus niger [30]) was 40 µM (≈ 24.1 µg/mL), the MIC (Curvularia lunata [31]) was 80 µM (≈ 48.3 µg/mL) and the zone of inhibition at 40 µM (Pseudomonas aeruginosa [32]) was 23 mm. The MIC (Staphylococcus aureus [33]) was 20 µM (≈ 12.1 µg/mL), the zone of inhibition at 40 µM (Curvularia lunata [34]) was 10 mm and the zone of inhibition at 20 µM (Trichoderma viride [35]) was 9 mm. It also gave a zone of inhibition at 20 µM (Bacillus cereus [36]) of 13 mm and an inhibition in vivo at 200 mg/kg (Mus musculus) of 33.8%.

From ChEMBL document CHEMBL2384906, “Biological activity, design, synthesis and structure activity relationship of some novel derivatives of curcumin containing sulfonamides” (Eur J Med Chem, 2013)
